Measured values published in ChEMBL document CHEMBL4033721, “Design, synthesis and evaluation of indole-2-carboxamides with pan anti-mycobacterial activity” (Bioorg Med Chem, 2017).
Converted amounts (≈) assume the structure as drawn.

test system: Mycobacteroides abscessus; assay: Antimycobacterial activity against Mycobacterium abscessus ATCC 19977 after 8 days by resazurin microtiter based colorimetric assay; format: functional; details: ATCC 19977, 192 h
Method in brief: (§1)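 Resazurin microtiter plate MIC, read by visual scan for growth, in Mueller Hinton II broth. Strains include clinical isolates of M. abscessus complex, M. chelonae, M. avium, M. intracellulare, M. xenopi, P. aeruginosa PAO-1 and S. aureus ATCC 25923.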

Row | SMILES | MIC
1 | Cc1cc(C)c2cc(C(=O)NCC34CC5CC(CC(C5)C3)C4)[nH]c2c1 | > 32 µg/mL
2 | O=C(NC1CCCC1)c1cc2ccccc2[nH]1 | > 32 µg/mL
3 | Cc1cc(C)c2cc(C(=O)NC3CCCC3)[nH]c2c1 | 4 µg/mL (≈ 15.6 µM)
4 | C[C@H]1CC[C@H](NC(=O)c2cc3ccccc3[nH]2)CC1 | > 32 µg/mL
5 | O=C(NCC12CC3CC(CC(C3)C1)C2)c1cc2ccccc2[nH]1 | 2 µg/mL (≈ 6.48 µM)
6 | Cc1cc(C)c2cc(C(=O)NC34CC5CC(CC(C5)C3)C4)[nH]c2c1 | > 32 µg/mL

test system: Mycobacteroides abscessus; assay: Antimycobacterial activity against Mycobacterium abscessus isolate DCI 21 after 8 days by resazurin microtiter based colorimetric assay; format: functional; details: isolate DCI 21, 192 h; method in brief: as §1

Row | SMILES | MIC
7 | Cc1cc(C)c2cc(C(=O)NCC34CC5CC(CC(C5)C3)C4)[nH]c2c1 | > 32 µg/mL
8 | O=C(NC1CCCC1)c1cc2ccccc2[nH]1 | > 32 µg/mL
9 | Cc1cc(C)c2cc(C(=O)NC3CCCC3)[nH]c2c1 | 4 µg/mL (≈ 15.6 µM)
10 | C[C@H]1CC[C@H](NC(=O)c2cc3ccccc3[nH]2)CC1 | > 32 µg/mL
11 | O=C(NCC12CC3CC(CC(C3)C1)C2)c1cc2ccccc2[nH]1 | 2 µg/mL (≈ 6.48 µM)
12 | Cc1cc(C)c2cc(C(=O)NC34CC5CC(CC(C5)C3)C4)[nH]c2c1 | 32 µg/mL (≈ 99.2 µM)

test system: not listed separately; assay: Antimycobacterial activity against Mycobacterium massiliense isolate CIP108297 after 8 days by resazurin microtiter based colorimetric assay; format: functional, Mycobacterium abscessus subsp. massiliense; details: Mycobacteroides abscessus, isolate CIP108297, 192 h; method in brief: as §1

Row | SMILES | MIC
13 | Cc1cc(C)c2cc(C(=O)NCC34CC5CC(CC(C5)C3)C4)[nH]c2c1 | > 32 µg/mL
14 | O=C(NC1CCCC1)c1cc2ccccc2[nH]1 | > 32 µg/mL
15 | Cc1cc(C)c2cc(C(=O)NC3CCCC3)[nH]c2c1 | 8 µg/mL (≈ 31.2 µM)
16 | C[C@H]1CC[C@H](NC(=O)c2cc3ccccc3[nH]2)CC1 | > 32 µg/mL
17 | O=C(NCC12CC3CC(CC(C3)C1)C2)c1cc2ccccc2[nH]1 | 2 µg/mL (≈ 6.48 µM)
18 | Cc1cc(C)c2cc(C(=O)NC34CC5CC(CC(C5)C3)C4)[nH]c2c1 | > 32 µg/mL

test system: not listed separately; assay: Antimycobacterial activity against Mycobacterium massiliense isolate CRM0019 after 8 days by resazurin microtiter based colorimetric assay; format: functional, Mycobacterium abscessus subsp. massiliense; details: Mycobacteroides abscessus, isolate CRM0019, 192 h; method in brief: as §1

Row | SMILES | MIC
19 | Cc1cc(C)c2cc(C(=O)NCC34CC5CC(CC(C5)C3)C4)[nH]c2c1 | > 32 µg/mL
20 | O=C(NC1CCCC1)c1cc2ccccc2[nH]1 | > 32 µg/mL
21 | Cc1cc(C)c2cc(C(=O)NC3CCCC3)[nH]c2c1 | 8 µg/mL (≈ 31.2 µM)
22 | C[C@H]1CC[C@H](NC(=O)c2cc3ccccc3[nH]2)CC1 | > 32 µg/mL
23 | O=C(NCC12CC3CC(CC(C3)C1)C2)c1cc2ccccc2[nH]1 | > 32 µg/mL
24 | Cc1cc(C)c2cc(C(=O)NC34CC5CC(CC(C5)C3)C4)[nH]c2c1 | > 32 µg/mL

test system: not listed separately; assay: Antimycobacterial activity against Mycobacterium bolletii ATCC 14472 after 8 days by resazurin microtiter based colorimetric assay; format: functional; details: Mycobacteroides abscessus, ATCC 14472, 192 h; method in brief: as §1

Row | SMILES | MIC
25 | Cc1cc(C)c2cc(C(=O)NCC34CC5CC(CC(C5)C3)C4)[nH]c2c1 | > 32 µg/mL
26 | O=C(NC1CCCC1)c1cc2ccccc2[nH]1 | > 32 µg/mL
27 | Cc1cc(C)c2cc(C(=O)NC3CCCC3)[nH]c2c1 | 2 µg/mL (≈ 7.8 µM)
28 | C[C@H]1CC[C@H](NC(=O)c2cc3ccccc3[nH]2)CC1 | > 32 µg/mL
29 | O=C(NCC12CC3CC(CC(C3)C1)C2)c1cc2ccccc2[nH]1 | 2 µg/mL (≈ 6.48 µM)
30 | Cc1cc(C)c2cc(C(=O)NC34CC5CC(CC(C5)C3)C4)[nH]c2c1 | > 32 µg/mL

test system: Mycobacteroides chelonae; assay: Antimycobacterial activity against Mycobacterium chelonae ATCC 35752 after 8 days by resazurin microtiter based colorimetric assay; format: functional; details: ATCC 35752, 192 h; method in brief: as §1

Row | SMILES | MIC
31 | Cc1cc(C)c2cc(C(=O)NCC34CC5CC(CC(C5)C3)C4)[nH]c2c1 | > 32 µg/mL
32 | O=C(NC1CCCC1)c1cc2ccccc2[nH]1 | > 32 µg/mL
33 | Cc1cc(C)c2cc(C(=O)NC3CCCC3)[nH]c2c1 | 2 µg/mL (≈ 7.8 µM)
34 | C[C@H]1CC[C@H](NC(=O)c2cc3ccccc3[nH]2)CC1 | > 32 µg/mL
35 | O=C(NCC12CC3CC(CC(C3)C1)C2)c1cc2ccccc2[nH]1 | 1 µg/mL (≈ 3.24 µM)
36 | Cc1cc(C)c2cc(C(=O)NC34CC5CC(CC(C5)C3)C4)[nH]c2c1 | > 32 µg/mL

test system: Mycobacterium tuberculosis; assay: Antimycobacterial activity against Mycobacterium tuberculosis H37Rv MC2-6206 after 8 days by resazurin microtiter based colorimetric assay; format: functional; details: H37Rv MC2-6206, 192 h
Method in brief: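 MIC was measured by resazurin microtiter colorimetric assay with visual growth scoring. Medium was 7H9-ADC–0.05% tyloxapol with 0.2% casaminoacids, 48 µg/ml pantothenate and 50 µg/ml L-leucine.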

Row | SMILES | MIC
37 | Cc1cc(C)c2cc(C(=O)NCC34CC5CC(CC(C5)C3)C4)[nH]c2c1 | 0.16 µg/mL (≈ 0.476 µM)
38 | O=C(NC1CCCC1)c1cc2ccccc2[nH]1 | > 10 µg/mL
39 | Cc1cc(C)c2cc(C(=O)NC3CCCC3)[nH]c2c1 | 2.5 µg/mL (≈ 9.75 µM)
40 | C[C@H]1CC[C@H](NC(=O)c2cc3ccccc3[nH]2)CC1 | > 10 µg/mL
41 | O=C(NCC12CC3CC(CC(C3)C1)C2)c1cc2ccccc2[nH]1 | > 5 µg/mL
42 | Cc1cc(C)c2cc(C(=O)NC34CC5CC(CC(C5)C3)C4)[nH]c2c1 | 0.0195 µg/mL (≈ 0.0605 µM)

test system: Mycolicibacterium smegmatis; assay: Antimycobacterial activity against Mycobacterium smegmatis isolate MC2 155 after 8 days by resazurin microtiter based colorimetric assay; format: functional; details: str. MC2 155, 192 h

Row | SMILES | MIC
43 | Cc1cc(C)c2cc(C(=O)NCC34CC5CC(CC(C5)C3)C4)[nH]c2c1 | > 20 µg/mL
44 | O=C(NC1CCCC1)c1cc2ccccc2[nH]1 | > 25 µg/mL
45 | Cc1cc(C)c2cc(C(=O)NC3CCCC3)[nH]c2c1 | 5 µg/mL (≈ 19.5 µM)
46 | C[C@H]1CC[C@H](NC(=O)c2cc3ccccc3[nH]2)CC1 | > 25 µg/mL
47 | O=C(NCC12CC3CC(CC(C3)C1)C2)c1cc2ccccc2[nH]1 | > 20 µg/mL
48 | Cc1cc(C)c2cc(C(=O)NC34CC5CC(CC(C5)C3)C4)[nH]c2c1 | 1.25 to 2.5 µg/mL (≈ 3.88 to 7.75 µM)

test system: Mycobacterium avium; assay: Antimycobacterial activity against Mycobacterium avium isolate 104 after 8 days by resazurin microtiter based colorimetric assay; format: functional; details: isolate 104, 192 h
Method in brief: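 M. avium 104 MICs were read by resazurin microtiter colorimetric assay in 96-well plates, with growth scored visually, in Mueller Hinton II medium.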

Row | SMILES | MIC
49 | Cc1cc(C)c2cc(C(=O)NCC34CC5CC(CC(C5)C3)C4)[nH]c2c1 | > 32 µg/mL
50 | Cc1cc(C)c2cc(C(=O)NC3CCCC3)[nH]c2c1 | > 32 µg/mL
51 | O=C(NCC12CC3CC(CC(C3)C1)C2)c1cc2ccccc2[nH]1 | > 32 µg/mL
52 | Cc1cc(C)c2cc(C(=O)NC34CC5CC(CC(C5)C3)C4)[nH]c2c1 | > 32 µg/mL

test system: Mycobacterium avium-intracellulare; assay: Antimycobacterial activity against Mycobacterium avium-intracellulare isolate 1956 after 8 days by resazurin microtiter based colorimetric assay; format: functional; details: isolate 1956, 192 h; method in brief: as §1

Row | SMILES | MIC
53 | Cc1cc(C)c2cc(C(=O)NCC34CC5CC(CC(C5)C3)C4)[nH]c2c1 | > 32 µg/mL
54 | Cc1cc(C)c2cc(C(=O)NC3CCCC3)[nH]c2c1 | > 32 µg/mL
55 | O=C(NCC12CC3CC(CC(C3)C1)C2)c1cc2ccccc2[nH]1 | > 32 µg/mL
56 | Cc1cc(C)c2cc(C(=O)NC34CC5CC(CC(C5)C3)C4)[nH]c2c1 | > 32 µg/mL

test system: Mycobacterium xenopi; assay: Antimycobacterial activity against wild type Mycobacterium xenopi isolate 4042 after 8 days by resazurin microtiter based colorimetric assay; format: functional; details: isolate 4042, 192 h; method in brief: as §1

Row | SMILES | MIC
57 | Cc1cc(C)c2cc(C(=O)NCC34CC5CC(CC(C5)C3)C4)[nH]c2c1 | 1 µg/mL (≈ 2.97 µM)
58 | Cc1cc(C)c2cc(C(=O)NC3CCCC3)[nH]c2c1 | 8 to 16 µg/mL (≈ 31.2 to 62.4 µM)
59 | O=C(NCC12CC3CC(CC(C3)C1)C2)c1cc2ccccc2[nH]1 | 4 µg/mL (≈ 13 µM)
60 | Cc1cc(C)c2cc(C(=O)NC34CC5CC(CC(C5)C3)C4)[nH]c2c1 | > 32 µg/mL
